# Assay results published in ChEMBL document CHEMBL1151952, “Biologically active cannabinoids from high-potency Cannabis sativa” (J Nat Prod, 2009).
# Columns and labels:
# [1] = system: Pichia kudriavzevii; experiment: Antifungal activity against Candida krusei ATCC 6258 by alamar blue assay; assay type: functional, organism-based
# [2] = system: Candida albicans; experiment: Antifungal activity against Candida albicans ATCC 90028 after 18 to 24 hrs by alamar blue assay; assay type: functional, organism-based
# [3] = system: Staphylococcus aureus; experiment: Antibacterial activity against Staphylococcus aureus ATCC 29213 by alamar blue assay; assay type: functional, organism-based
# [4] = system: Escherichia coli; experiment: Antibacterial activity against Escherichia coli ATCC 35218 after 18 to 24 hrs by alamar blue assay; assay type: functional, organism-based
# [5] = system: Mycobacterium intracellulare; experiment: Antibacterial activity against Mycobacterium intracellular ATCC 23068 after 68 to 72 hrs by alamar blue assay; assay type: functional, organism-based
# [6] = system: Vero; experiment: Cytotoxicity against african green monkey Vero cells up to 10 ug/mL by neutral red method; assay type: cell-based; conditions: chlorocebus sabaeus
# [7] = system: Staphylococcus aureus; experiment: Antibacterial activity against methicillin-resistant Staphylococcus aureus ATCC 33591 after 18 to 24 hrs by alamar blue assay; assay type: functional, organism-based
# [8] = system: Leishmania donovani; experiment: Antileishmanial activity against Leishmania donovani; assay type: functional, organism-based
# Method in brief: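 Leishmania donovani assay; IC50 and IC90 are the test concentrations that kill 50% and 90% of cells, relative to solvent controls.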
# [9] = system: Plasmodium falciparum; experiment: Antiplasmodial activity against Plasmodium falciparum D6; assay type: functional, organism-based
# [10] = system: Plasmodium falciparum; experiment: Antiplasmodial activity against Plasmodium falciparum W2; assay type: functional, organism-based
# [11] = Staphylococcus aureus, ATCC 29213, read-out: IC50
# [12] = Candida albicans, ATCC 90028, read-out: IC50
# [13] = Mycobacterium intracellulare, ATCC 23068, read-out: IC50
# [14] = Plasmodium falciparum, D6, read-out: IC50
# [15] = Plasmodium falciparum, W2, read-out: IC50
SMILES,IC50 [1],IC50 [2],"IC50 [3, 11]",IC50 [5],Activity [6],IC50 [7],IC50 [4],IC90 [8],IC50 [8],also measured
C[C@@H]1[C@H](O)[C@@H](C)/C=C/C=C/C=C/C=C/C=C/C=C/C=C/[C@H](O[C@@H]2O[C@H](C)[C@@H](O)[C@H](N)[C@@H]2O)C[C@@H]2O[C@](O)(C[C@@H](O)C[C@@H](O)[C@H](O)CC[C@@H](O)C[C@@H](O)CC(=O)O[C@H]1C)C[C@H](O)[C@H]2C(=O)O [AMPHOTERICIN B],0.7 µM,–,–,–,–,–,–,–,–,–
CCCCCc1cc2c(c(O)c1C(=O)O)-c1cc(C)c(O)cc1C(C)(C)O2 [8-HYDROXYCANNABINOLIC ACID A],54 µM,Not Active,3.5 µM,Not Active,Non-toxic,–,–,–,–,"IC50 ([4]; Escherichia coli, ATCC 35218, read-out: IC50): 54 µM"
C=C(C)C(O)CCC1(C)C=Cc2c(O)cc(CCCCC)cc2O1 (racemic),60.5 µM,–,29.6 µM,Not Active,Non-toxic,24.4 µM,Not Active,96.8 µM,–,"IC50 [2, 12]: 60.5 µM; IC50 [9]: Not Active; IC50 [10]: Not Active"
CCCCCc1c(C/C=C(\C)CCC=C(C)C)c(O)cc(O)c1OC(C)=O,53.4 µM,Not Active,12.2 µM,Not Active,Non-toxic,6.7 µM,Not Active,85.4 µM,42.7 µM,IC50 [9]: Not Active; IC50 [10]: Not Active
CCCCCc1cc(O)c2c(c1)OC(C)(C)c1cc(O)c(C)cc1-2,–,–,–,–,Non-toxic,–,Not Active,–,–,"IC50 [2, 12]: 4.6 µM; IC50 [5, 13]: 30.6 µM"
O=C(O)c1cn(C2CC2)c2cc(N3CCNCC3)c(F)cc2c1=O [CIPROFLOXACIN],–,–,–,–,–,–,–,–,–,"IC50 [5, 13]: 1.5 µM"
N=C(N)c1ccc(OCCCCCOc2ccc(C(=N)N)cc2)cc1 [PENTAMIDINE],–,–,–,–,–,–,–,19.1 µM,3.8 µM,–
CCCCCc1cc(O)c2c(c1OC(C)=O)OC(C)(CCC=C(C)C)C=C2 (racemic),–,–,–,–,Non-toxic,–,–,91.3 µM,40.3 µM,"IC50 [9, 14]: 7.2 µM; IC50 [10, 15]: 4 µM"
CCCCCc1cc(O)c(C/C=C(\C)CCC=C(C)C)c(OC(C)=O)c1O,–,Not Active,–,Not Active,Non-toxic,53.4 µM,Not Active,18.7 µM,10.7 µM,"IC50 [3]: Not Active; IC50 [9, 14]: 7.2 µM; IC50 [10, 15]: 6.7 µM"
